Measurements taken from ChEMBL document CHEMBL1126160, “Synthesis and structure-activity relationships of 7-diazabicycloalkylquinolones, including danofloxacin, a new quinolone antibacterial agent for veterinary medicine” (J Med Chem, 1992).
≈ marks a conversion by molar mass, not a printed value.

tested on: Mannheimia haemolytica; assay: Dose was evaluated for minimum effective dose Pasteurella haemolytica, intramuscular dose administration; assay type: functional; settings: im, read-out: MED
How it was run: (§1)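 Calf and swine respiratory disease models. Calves received acetic acid intratracheally on the day before and on day 0, then an endotracheal challenge with P. haemolytica B280PA, about 5 × 10^8 cfu/mL. They were dosed im with a 2.5% or 5% solution in sterile water on days 0 and 1 (SID × 2). Pigs weighing 8.5–12.5 kg were challenged intranasally with A. pleuropneumoniae B316HM, 10^9 cfu/mL. They were dosed once within 1 h, either im (1% or 2.5% solution) or by gavage (0.5% solution). MED was the lowest dose giving significant reduction of lung pathology.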

SMILES	minimal effective dose [mg/kg]
CN1C[C@@H]2C[C@H]1CN2c1cc2c(cc1F)c(=O)c(C(=O)O)cn2C1CC1 [DANOFLOXACIN]	0.15

tested on: Bordetella bronchiseptica; assay: In vitro antibacterial activity against aerobically grown Bordetella bronchiseptica (73A009); assay type: functional; settings: not given
How it was run: (§2)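 Agar dilution MICs. Aerobic strains were tested on brain heart infusion agar and incubated aerobically at 37 °C for 18–20 h.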

SMILES	MIC [µg/mL]
CCn1cc(C(=O)O)c(=O)c2cc(F)c(N3C[C@H]4CC[C@@H](C3)N4C)cc21	> 1.56
CN1C[C@@H]2C[C@H]1CN2c1cc2c(cc1F)c(=O)c(C(=O)O)cn2C1CC1 [DANOFLOXACIN]	0.78 (≈ 2.18 µM)

tested on: Salmonella enterica; assay: In vivo protective dose was evaluated against Salmonella choleraesuis (58B010) in mouse(po); assay type: functional; settings: read-out: PD50
How it was run: (§3)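 Female CF-1 mice (15 g), groups of 10, challenged ip with 0.5 mL bacterial suspension (P. multocida 59A006 or E. coli 51A266 at 3.0 × 10^8 cfu/mL; S. choleraesuis 58B010 at 8.5 × 10^2 cfu/mL). Drug given sc or po at 30 min, 4 h and 24 h after challenge; survival recorded at 96 h; PD50 by probit analysis.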

SMILES	ED50 [mg/kg]
CN1C[C@@H]2C[C@H]1CN2c1cc2c(cc1F)c(=O)c(C(=O)O)cn2C1CC1 [DANOFLOXACIN]	1.12

tested on: Clostridium perfringens; assay: microbe, parasite or virus in culture; assay type: functional; settings: not given

SMILES	MIC [µg/mL]
CCn1cc(C(=O)O)c(=O)c2cc(F)c(N3C[C@H]4CC[C@@H](C3)N4C)cc21	0.39 (≈ 1.09 µM)
CN1C[C@@H]2C[C@H]1CN2c1cc2c(cc1F)c(=O)c(C(=O)O)cn2C1CC1 [DANOFLOXACIN]	0.2 (≈ 0.56 µM)

tested on: Actinobacillus pleuropneumoniae; assay: In vitro antibacterial activity against anaerobically grown Actinobacillus pleuropneumoniae ([…]); assay type: functional; settings: not given
How it was run: (§4)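 Agar dilution MICs. Anaerobic strains were tested on tryptose agar with 5% bovine blood and incubated 48 h at 39 °C in an anaerobe chamber under N2/CO2/H2 (80:10:10).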

SMILES	MIC [µg/mL]
CCn1cc(C(=O)O)c(=O)c2cc(F)c(N3C[C@H]4CC[C@@H](C3)N4C)cc21	0.78 (≈ 2.17 µM)
CN1C[C@@H]2C[C@H]1CN2c1cc2c(cc1F)c(=O)c(C(=O)O)cn2C1CC1 [DANOFLOXACIN]	0.05 (≈ 0.14 µM)

tested on: Pasteurella multocida; assay: In vivo protective dose was evaluated Pasteurella multocida (59A006) in mouse(sc); assay type: functional; settings: read-out: PD50; how it was run: as §3

SMILES	ED50 [mg/kg]
CCn1cc(C(=O)O)c(=O)c2cc(F)c(N3C[C@H]4CC[C@@H](C3)N4C)cc21	1.31

tested on: Escherichia coli; assay: In vivo protective dose was evaluated against Escherichia coli (51A266) in mouse(sc); assay type: functional; settings: read-out: PD50; how it was run: as §3

SMILES	ED50 [mg/kg]
CCn1cc(C(=O)O)c(=O)c2cc(F)c(N3C[C@H]4CC[C@@H](C3)N4C)cc21	2.23

tested on: Actinobacillus pleuropneumoniae; assay: Compound was evaluated for minimum against Actinobacillus pleuropneumoniae intramuscular dose administration; settings: im, read-out: MED

SMILES	minimal effective dose [mg/kg]
CCn1cc(C(=O)O)c(=O)c2cc(F)c(N3C[C@H]4CC[C@@H](C3)N4C)cc21	0.6

tested on: Pasteurella multocida; assay: In vivo protective dose was evaluated Pasteurella multocida (59A006) in mouse(po); assay type: functional; settings: read-out: PD50; how it was run: as §3

SMILES	ED50 [mg/kg]
CCn1cc(C(=O)O)c(=O)c2cc(F)c(N3C[C@H]4CC[C@@H](C3)N4C)cc21	2.21

tested on: Actinobacillus pleuropneumoniae; assay: Compound was evaluated for minimum effective dose Actinobacillus pleuropneumonia, peroral dose administration; assay type: functional; settings: po, read-out: MED; how it was run: as §1

SMILES	minimal effective dose [mg/kg]
CN1C[C@@H]2C[C@H]1CN2c1cc2c(cc1F)c(=O)c(C(=O)O)cn2C1CC1 [DANOFLOXACIN]	0.6

tested on: Pasteurella multocida; assay: In vitro antibacterial activity against aerobically grown Pasteurella multocida (59A006); assay type: functional; settings: not given; how it was run: as §2

SMILES	MIC [µg/mL]
CCn1cc(C(=O)O)c(=O)c2cc(F)c(N3C[C@H]4CC[C@@H](C3)N4C)cc21	0.2 (≈ 0.556 µM)
CN1C[C@@H]2C[C@H]1CN2c1cc2c(cc1F)c(=O)c(C(=O)O)cn2C1CC1 [DANOFLOXACIN]	0.01 (≈ 0.028 µM)

tested on: Pasteurella multocida; assay: In vivo protective dose was evaluated against Pasteurella multocida (59A006) in mouse(po); assay type: functional; settings: read-out: PD50; how it was run: as §3

SMILES	ED50 [mg/kg]
CN1C[C@@H]2C[C@H]1CN2c1cc2c(cc1F)c(=O)c(C(=O)O)cn2C1CC1 [DANOFLOXACIN]	0.31

tested on: Escherichia coli; assay: Escherichia coli DNA cleavage endpoint value which is the minimum amount required (in micro g/mL) to induce detectable cleavage of supercoiled pBR322 substrate to linear form (gyrase); assay type: functional; settings: read-out: MIC
How it was run: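 DNA gyrase A and B subunits were purified from E. coli overproducers. About 2 units of holoenzyme were incubated with pBR322 in Tris-HCl pH 7.5 containing MgCl2, spermidine, DTT, 0.2 mM ATP, BSA and tRNA. Drug was added as 2-fold serial dilutions, and reactions ran for 60 min at 25 °C. Reactions were stopped with SDS and proteinase K, then run on agarose and stained with ethidium. The endpoint was the lowest concentration giving detectable linear DNA.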

SMILES	minimum concentration inducing gyrase-mediated DNA cleavage [µg/mL]
CCn1cc(C(=O)O)c(=O)c2cc(F)c(N3C[C@H]4CC[C@@H](C3)N4C)cc21	3.12
CN1C[C@@H]2C[C@H]1CN2c1cc2c(cc1F)c(=O)c(C(=O)O)cn2C1CC1 [DANOFLOXACIN]	0.78

tested on: Mannheimia haemolytica; assay: Compound was evaluated for minimum against Pasteurella haemolytica intramuscular dose administration; assay type: functional; settings: im, read-out: MED; how it was run: as §1

SMILES	minimal effective dose [mg/kg]
CCn1cc(C(=O)O)c(=O)c2cc(F)c(N3C[C@H]4CC[C@@H](C3)N4C)cc21	1.2

tested on: Escherichia coli; assay: In vivo protective dose was evaluated against Escherichia coli (51A266) in mouse(po); assay type: functional; settings: read-out: PD50; how it was run: as §3

SMILES	ED50 [mg/kg]
CN1C[C@@H]2C[C@H]1CN2c1cc2c(cc1F)c(=O)c(C(=O)O)cn2C1CC1 [DANOFLOXACIN]	0.4

tested on: Actinobacillus pleuropneumoniae; assay: Dose was evaluated for minimum effective dose actinobacillus pleuropneumonia, intramuscular dose administration; settings: im, read-out: MED

SMILES	minimal effective dose [mg/kg]
CN1C[C@@H]2C[C@H]1CN2c1cc2c(cc1F)c(=O)c(C(=O)O)cn2C1CC1 [DANOFLOXACIN]	0.15

tested on: Salmonella enterica; assay: In vitro antibacterial activity against aerobically grown Salmonella choleraesuis (58B015); assay type: functional; settings: not given

SMILES	MIC [µg/mL]
CCn1cc(C(=O)O)c(=O)c2cc(F)c(N3C[C@H]4CC[C@@H](C3)N4C)cc21	0.78 (≈ 2.17 µM)
CN1C[C@@H]2C[C@H]1CN2c1cc2c(cc1F)c(=O)c(C(=O)O)cn2C1CC1 [DANOFLOXACIN]	0.05 (≈ 0.14 µM)

tested on: not listed separately; assay: In vitro evaluation for antibacterial activity against anaerobically grown Treponema hyodysenteriae (94A007); assay type: functional; settings: Brachyspira hyodysenteriae

SMILES	MIC [µg/mL]
CCn1cc(C(=O)O)c(=O)c2cc(F)c(N3C[C@H]4CC[C@@H](C3)N4C)cc21	3.13 (≈ 8.71 µM)
CN1C[C@@H]2C[C@H]1CN2c1cc2c(cc1F)c(=O)c(C(=O)O)cn2C1CC1 [DANOFLOXACIN]	0.39 (≈ 1.09 µM)

tested on: Trueperella pyogenes; assay: In vitro antibacterial activity against anaerobically grown Actinomyces pyogenes (14D002); assay type: functional; settings: not given; how it was run: as §4

SMILES	MIC [µg/mL]
CCn1cc(C(=O)O)c(=O)c2cc(F)c(N3C[C@H]4CC[C@@H](C3)N4C)cc21	> 3.13
CN1C[C@@H]2C[C@H]1CN2c1cc2c(cc1F)c(=O)c(C(=O)O)cn2C1CC1 [DANOFLOXACIN]	> 3.13

tested on: Escherichia coli; assay: In vitro antibacterial activity against aerobically grown Escherichia coli (51A538); assay type: functional; settings: not given; how it was run: as §2

SMILES	MIC [µg/mL]
CCn1cc(C(=O)O)c(=O)c2cc(F)c(N3C[C@H]4CC[C@@H](C3)N4C)cc21	0.78 (≈ 2.17 µM)
CN1C[C@@H]2C[C@H]1CN2c1cc2c(cc1F)c(=O)c(C(=O)O)cn2C1CC1 [DANOFLOXACIN]	0.05 (≈ 0.14 µM)

tested on: Actinobacillus pleuropneumoniae; assay: Compound was evaluated for minimum effective dose against Actinobacillus pleuropneumonia peroral dose administration; assay type: functional; settings: po, read-out: MED; how it was run: as §1

SMILES	minimal effective dose [mg/kg]
CCn1cc(C(=O)O)c(=O)c2cc(F)c(N3C[C@H]4CC[C@@H](C3)N4C)cc21	5

tested on: Staphylococcus aureus; assay: In vitro antibacterial activity against aerobically grown Staphylococcus aureus (54B004); assay type: functional; settings: not given; how it was run: as §2

SMILES	MIC [µg/mL]
CCn1cc(C(=O)O)c(=O)c2cc(F)c(N3C[C@H]4CC[C@@H](C3)N4C)cc21	0.2 (≈ 0.556 µM)
CN1C[C@@H]2C[C@H]1CN2c1cc2c(cc1F)c(=O)c(C(=O)O)cn2C1CC1 [DANOFLOXACIN]	0.39 (≈ 1.09 µM)

tested on: not listed separately; assay: In vitro antibacterial activity against Aerobically grown Pasteurella haemolytica (59B018); assay type: functional; settings: Mannheimia haemolytica; how it was run: as §2

SMILES	MIC [µg/mL]
CCn1cc(C(=O)O)c(=O)c2cc(F)c(N3C[C@H]4CC[C@@H](C3)N4C)cc21	0.39 (≈ 1.09 µM)
CN1C[C@@H]2C[C@H]1CN2c1cc2c(cc1F)c(=O)c(C(=O)O)cn2C1CC1 [DANOFLOXACIN]	0.05 (≈ 0.14 µM)

tested on: Phocaeicola vulgatus; assay: In vitro antibacterial activity against anaerobically grown Bacteroides vulgatus (78D029); assay type: functional; settings: not given; how it was run: as §4

SMILES	MIC [µg/mL]
CCn1cc(C(=O)O)c(=O)c2cc(F)c(N3C[C@H]4CC[C@@H](C3)N4C)cc21	> 3.13
CN1C[C@@H]2C[C@H]1CN2c1cc2c(cc1F)c(=O)c(C(=O)O)cn2C1CC1 [DANOFLOXACIN]	3.13 (≈ 8.76 µM)
